In ChEMBL document CHEMBL4229494, “Novel tertiary sulfonamides as potent anti-cancer agents” (Bioorg Med Chem, 2018):
≈ marks a conversion by molar mass, not a printed value.

Tests used:
[1] = Inhibition of Wnt3A-induced Wnt transcription (unknown origin) expressed in HEK293 cells coexpressing TK-driven Rluc after 20 to 22 hrs by super-top flash reporter gene assay; type: cell-based; details: Homo sapiens
Procedure, shortened: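 HEK-293 cells (DMEM, 10% FBS) were co-transfected with Super(8x)TOPflash, a Wnt3A expression vector and TK-driven Renilla luciferase. After 8 h at 37 °C, 5% CO2, cells were seeded at 25,000/well and treated at 1.6, 8, 40, 200, 1000 or 5000 nM, or with DMSO, for 20-22 h in triplicate. Firefly/Renilla luminescence was taken relative to DMSO, and IC50 was found by nonlinear regression.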

MDA-MB-231 [2] = assay: Antitumor activity against human MDA-MB-231 cells xenografted in athymic nude mouse assessed as decrease in tumor volume at 5 mg/kg, ip administered per week for 16 days relative to control; type: functional; set-up: scale not given: the % may be the effect or the level left
MDA-MB-231 [3] = assay: Antiproliferative activity against human MDA-MB-231 cells after 24 hrs by SYBR green dye based fluorescence assay; type: functional, cell-based; details: MDA-MB-231, 24 h
Procedure, shortened: (§1)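 Cells were plated at 500/well in DMEM/10% FBS and allowed to attach for 24 h at 37 °C, 5% CO2. They were then exposed to 1.6 nM–5 µM or DMSO. One plate was harvested every 24 h over 7 days and frozen at -20 °C. DNA was quantified by SYBR Green fluorescence (Ex495/Em535). Triplicate values relative to DMSO went to nonlinear regression for IC50.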

MCF7 [4] = assay: Induction of apoptosis in human MCF7 cells after 24 hrs by caspase-Glo 3/7 reagent based luminescence assay; type: functional, cell-based; details: MCF7, 24 h
Procedure, shortened: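 MCF-7 cells were plated at 25,000/well (DMEM, 10% FBS) and grown 24 h, then treated at 1.6 nM–5 µM or with DMSO for 24 h. Caspase 3/7 activity was read by Caspase-Glo 3/7 luminescence. Triplicate signals relative to DMSO were analysed by nonlinear regression.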

MCF7 [5] = assay: Antiproliferative activity against human MCF7 cells after 24 hrs by SYBR green dye based fluorescence assay; type: functional, cell-based; details: MCF7, 24 h; procedure, shortened: as §1
[6] = Lipophilicity, log D of the compound at pH 3; type: physicochemical; details: buffer
[7] = Lipophilicity, log D of the compound at pH 7; type: physicochemical; details: buffer
[8] = Solubility of the compound; type: physicochemical

| Compound | IC50 [1] | IC50 (MDA-MB-231 [3]) | EC50 (MCF7 [4]) | IC50 (MCF7 [5]) | logD [6] | logD [7] | solubility [8] | Activity (MDA-MB-231 [2]) |
| --- | --- | --- | --- | --- | --- | --- | --- | --- |
| O=C1CCCN1c1ccc(S(=O)(=O)N2CCCC3CCCCC32)cc1 (configuration not stated) | > 5000 nM |  |  |  |  |  |  |  |
| COc1cccc2c1C(=O)c1c(O)c3c(c(O)c1C2=O)C[C@@](O)(C(=O)CO)C[C@@H]3O[C@H]1C[C@H](N)[C@H](O)[C@H](C)O1 [DOXORUBICIN] |  |  |  |  |  |  |  | 84.3% |
| O=C1CCCN1c1ccc(S(=O)(=O)N2CCCCC2)cc1 | > 5000 nM |  |  |  |  |  |  |  |
| O=S(=O)(c1ccc(N2CCC=N2)cc1)N1CCCc2ccccc21 | 15 nM |  |  |  | 1.5 | 2.9 | 19 µM (≈ 6.49 µg/mL) |  |
| O=C1CCCN1c1ccc(S(=O)(=O)Nc2cccc3ccccc23)cc1 | > 5000 nM |  |  |  |  |  |  |  |
| O=S(=O)(c1ccc(N2CCCC2)cc1)N1CCCc2ccccc21 | 20 nM |  |  |  | 3.6 | 3.7 | < 0.5 µM |  |
| O=S(=O)(c1ccc(-n2cncn2)cc1)N1CCCc2ccccc21 | > 5000 nM | > 5000 nM | > 5000 nM | > 5000 nM |  |  |  |  |
| O=C1CCCN1c1ccc(S(=O)(=O)N2CCN(CCO)c3ccccc32)cc1 | > 5000 nM |  |  |  |  |  |  |  |
| CN1CCN(S(=O)(=O)c2ccc(N3CCCC3)cc2)c2ccccc21 | 7 nM | 16 nM | 6 nM | 4 nM |  |  |  |  |

More lines, main results first:

| IC50 [1] | IC50 (MDA-MB-231 [3]) | EC50 (MCF7 [4]) | IC50 (MCF7 [5]) | logD [6] | logD [7] | solubility [8] | Compound | Activity (MDA-MB-231 [2]) |
| --- | --- | --- | --- | --- | --- | --- | --- | --- |
| > 5000 nM |  |  |  |  |  |  | O=C1CCCN1c1ccc(S(=O)(=O)N2CCc3ccccc32)cc1 |  |
| 660 nM | 608 nM | 307 nM | 318 nM |  |  |  | CC(C)(C)c1ccc2c(c1)CCCN2S(=O)(=O)c1ccc(N2CCCC2=O)cc1 |  |
| 17 nM | 14 nM | 46 nM | 14 nM | 2.9 | 3 | 69.6 µM (≈ 27.9 µg/mL) | COc1ccc2c(c1)N(C)CCN2S(=O)(=O)c1ccc(N2CCCC2=O)cc1 |  |
| 7 nM | 17 nM | 61 nM | 15 nM |  |  |  | Cc1ccc2c(c1)CCCN2S(=O)(=O)c1ccc(N2CCCC2=O)cc1 |  |
| 54 nM |  |  |  |  |  |  | O=C1CCCN1c1ccc(S(=O)(=O)N2CCCc3cc(C(F)(F)F)ccc32)cc1 |  |
| 6 nM | 20 nM | 16 nM | 25 nM |  |  |  | COc1ccc2c(c1)CCCN2S(=O)(=O)c1ccc(N2CCCC2=O)cc1 |  |
